ChEMBL document CHEMBL3797084, “Design and evaluation of novel oxadiazole derivatives as potential prostate cancer agents” (Bioorg Med Chem Lett, 2016)

Legend:
[1] = test system: LNCaP; assay: Cytotoxicity against human LNCAP cells assessed as growth inhibition after 24 hrs by sulforhodamine B assay; assay type: functional, cell-based
Procedure, shortened: (§1)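 LNCaP and PC-3 were kept as monolayers in RPMI with 10% heat-inactivated FBS and penicillin/streptomycin at 37 °C in 5% CO2. Cells were seeded, left overnight, then treated at various concentrations in triplicate wells for 24 h. They were fixed with 10% TCA for 1 h at 4 °C and stained 10 min with 0.4% SRB in 1% acetic acid. Bound dye was solubilized in Tris-HCl and read at 564 nm. IC50 came from a Boltzmann sigmoidal nonlinear fit, as the mean of at least three experiments.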

[2] = Cytotoxicity against human PC3 cells assessed as growth inhibition after 24 hrs by sulforhodamine B assay; assay type: functional, cell-based; conditions: PC-3, 24 h; procedure, shortened: as §1
[3] = Cell cycle arrest in human PC3 cells assessed as accumulation at S phase at 0.2 uM after 48 hrs by propidium iodide staining-based flow cytometry (reference value: 6.9%); assay type: functional; conditions: PC-3
[4] = test system: PC-3; assay: Induction of apoptosis in human PC3 cells assessed as necrotic cells at 0.2 uM after 48 hrs by propidium iodide staining-based flow cytometry (reference value: 0.4%); assay type: functional
[5] = test system: PC-3; assay: Induction of apoptosis in human PC3 cells assessed as late apoptotic cells at 0.2 uM after 48 hrs by propidium iodide staining-based flow cytometry (reference value: 4.2%); assay type: functional
[6] = Cell cycle arrest in human PC3 cells assessed as accumulation at sub G0/G1 phase at 0.2 uM after 48 hrs by propidium iodide staining-based flow cytometry (reference value: 1.6%); assay type: functional; conditions: PC-3
[7] = test system: PC-3; assay: Induction of apoptosis in human PC3 cells assessed as viable cells at 0.2 uM after 48 hrs by propidium iodide staining-based flow cytometry (reference value: 91%); assay type: functional; conditions: PC-3, 48 h, read-out: Activity
[8] = test system: PC-3; assay: Induction of apoptosis in human PC3 cells assessed as early apoptotic cells at 0.2 uM after 48 hrs by propidium iodide staining-based flow cytometry (reference value: 4.4%); assay type: functional
[9] = Cell cycle arrest in human PC3 cells assessed as accumulation at G2/M phase at 0.2 uM after 48 hrs by propidium iodide staining-based flow cytometry (reference value: 25.1%); assay type: functional; conditions: PC-3
[10] = Cell cycle arrest in human PC3 cells assessed as accumulation at G0/G1 phase at 0.2 uM after 48 hrs by propidium iodide staining-based flow cytometry (reference value: 58%); assay type: functional; conditions: PC-3

| Structure (SMILES) | IC50 [1] [µM] | IC50 [2] [µM] | other results |
| --- | --- | --- | --- |
| O=S(=O)(Nc1nnc(-c2ccc3ccccc3c2)o1)c1ccc2ccccc2c1 | 3.2 | 47.8 |  |
| O=C(Nc1nnc(-c2ccccc2)o1)c1ccccc1 | 1.33 | 0.22 | Activity [3]: 9%; Activity [4]: 21.3%; Activity [5]: 15.8%; Activity [6]: 12.1%; viability at 0.2 µM [7]: 49.7%; Activity [8]: 13.2%; Activity [9]: 21.2%; Activity [10]: 50.8% |
| O=S(=O)(Nc1nnc(-c2ccc(C(F)(F)F)cc2)o1)c1ccc2ccccc2c1 | 3.9 | 22.2 |  |
| O=C(Nc1nnc(-c2ccc3ccccc3c2)o1)c1ccc(C(F)(F)F)cc1 | 6.55 | 11.1 |  |
| O=C(Nc1nnc(-c2ccccc2)o1)c1ccc2ccccc2c1 | 32.3 | 26 |  |
| O=c1[nH]cc(F)c(=O)[nH]1 [FLUOROURACIL] | 0.03 | 0.03 |  |
| O=S(=O)(Nc1nnc(-c2ccc(C(F)(F)F)cc2)o1)c1ccccc1 | 2.5 | 8.34 |  |
